Laboratory results reported in ChEMBL document CHEMBL1130423, “Design, synthesis, and biological evaluation of new growth inhibitors of Trypanosoma cruzi (epimastigotes)” (J Med Chem, 1997).

test system: Trypanosoma cruzi; test: Inhibitory concentration against Trypanosoma cruzi (epimastigotes); format: functional, organism-based
In short: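 T. cruzi epimastigotes (Y strain) grown at 28 °C in brain-heart infusion (37 g/L) medium with hemin chlorohydrate (20 mg/L) and 10% newborn calf serum. Initial inoculum 2-3 × 10^6 cells/mL, counted in a Neubauer chamber. Each drug tested at four concentrations with a drug-free control per group. Growth read as absorbance at 600 nm against medium blank. Percent inhibition taken from the start-to-end absorbance change relative to control.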

| Structure (SMILES) | IC50 [µM] |
| --- | --- |
| CCNC(=O)OCCCOc1ccc(OC)cc1 | > 350 |
| CCNC(=O)OC(C)COc1ccc(OC)cc1 (stereo not given) | > 350 |
| CCNC(=O)OC/C=C(\C)CC/C=C(\C)CCC=C(C)C | 147 |
| COc1ccc(OCCCOC2CCCCO2)cc1 (stereo not given) | > 300 |
| CCSC(=O)OC/C=C(\C)CC/C=C(\C)CCC1OC1(C)C (stereo not given) | 210 |
| OCC(O)COc1ccc(Oc2ccccc2)cc1 (stereo not given) | 270 |
| COc1ccc(OCC(C)O)cc1 (stereo not given) | > 500 |
| C=COC(=O)OC(C)COc1ccc(Oc2ccccc2)cc1 (stereo not given) | > 240 |
| COc1ccc(OCCOC2CCCCO2)cc1 (stereo not given) | 218 |
| OC(COc1ccc(Oc2ccccc2)cc1)COC1CCCCO1 (stereo not given) | 142 |
| COc1ccc(OCCO)cc1 | > 500 |
| c1ccc(Oc2ccc(OCCOC3CCCCO3)cc2)cc1 (stereo not given) | 138 |
| O=C(c1ccccc1)c1ccc(OCCO)cc1 | > 400 |
| O=C(c1ccccc1)c1ccc(OCCOC2CCCCO2)cc1 (stereo not given) | 268 |
| C=CCOc1ccc(OC)cc1 [1-allyloxy-4-methoxybenzene] | 209 |
| C=COC(=O)OCCCOc1ccc(Oc2ccccc2)cc1 | 260 |
| C=CCOc1ccc(C(=O)c2ccccc2)cc1 | 129 |
| CCNC(=O)OCCOc1ccc(OC)cc1 | > 300 |
| CCNC(=O)OCC(O)COc1ccc(Oc2ccccc2)cc1 (stereo not given) | 233 |
| CC(C)=CCC/C(C)=C/COC1CCCCO1 (stereo not given) | 68 |
| OC(c1ccccc1)c1ccc(OCCOC2CCCCO2)cc1 (stereo not given) | > 500 |
| CCNC(=O)OC/C=C(\C)CCC=C(C)C | 176 |
| CCNC(=O)OCCOc1ccc(C(=O)c2ccccc2)cc1 | > 300 |
| CC(C)=CCC/C(C)=C/CC/C(C)=C/COC1CCCCO1 (stereo not given) | 78 |
| C=COC(=O)OC/C=C(\C)CC/C=C(\C)CCC=C(C)C | > 500 |
